According to ChEMBL document CHEMBL1153345, “Novel tricyclic inhibitors of IkappaB kinase” (J Med Chem, 2009):

Key:
[1] = target: T1, Inhibitor of nuclear factor kappa-B kinase subunit alpha (Homo sapiens, UniProt O15111); experiment: Inhibition of IKK1-mediated phosphorylation of GST-IkappaBalpha fusion protein afterr 60 mins by fluorescence polarization assay
T1 sequence (O15111 whole entry): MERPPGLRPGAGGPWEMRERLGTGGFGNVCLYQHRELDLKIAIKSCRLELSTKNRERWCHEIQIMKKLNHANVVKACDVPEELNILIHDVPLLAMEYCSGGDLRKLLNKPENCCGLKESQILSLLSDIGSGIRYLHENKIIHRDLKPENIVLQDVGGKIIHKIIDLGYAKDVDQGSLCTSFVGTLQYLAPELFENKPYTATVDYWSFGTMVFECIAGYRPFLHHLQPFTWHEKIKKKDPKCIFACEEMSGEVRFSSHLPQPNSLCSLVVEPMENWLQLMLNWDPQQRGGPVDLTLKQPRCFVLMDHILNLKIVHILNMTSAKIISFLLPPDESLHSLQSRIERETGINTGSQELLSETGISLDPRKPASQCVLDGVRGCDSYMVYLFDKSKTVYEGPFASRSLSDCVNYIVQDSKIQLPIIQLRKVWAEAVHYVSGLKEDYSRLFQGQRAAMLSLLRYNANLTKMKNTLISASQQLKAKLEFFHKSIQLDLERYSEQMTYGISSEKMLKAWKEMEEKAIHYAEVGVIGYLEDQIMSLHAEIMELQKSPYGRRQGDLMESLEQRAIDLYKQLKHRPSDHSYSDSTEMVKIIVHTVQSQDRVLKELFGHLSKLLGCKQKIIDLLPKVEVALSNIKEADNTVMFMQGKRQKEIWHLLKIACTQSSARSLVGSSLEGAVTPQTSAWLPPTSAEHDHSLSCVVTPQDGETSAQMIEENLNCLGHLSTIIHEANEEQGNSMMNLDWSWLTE
Method in brief: (§1)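 GST-IκBα (50 µg/mL) with 20 µM ATP in 25 mM Tris-HCl pH 7.5, 7.5 mM MgCl2, 1 mM DTT, 5% glycerol, BSA; reaction started by adding IKK enzyme (IKK-2 typically 3 µg/mL final) at room temperature. Stopped after 60 min with 33 mM EDTA. Phospho-IκBα quantified by fluorescence polarization, competing with a fluorescein-labelled phosphopeptide for anti-phospho-IκBα antibody.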

[2] = target: T2, Inhibitor of nuclear factor kappa-B kinase subunit beta (Homo sapiens, UniProt O14920); experiment: Inhibition of IKK2-mediated phosphorylation of GST-IkappaBalpha fusion protein afterr 60 mins by fluorescence polarization assay; method in brief: as §1
T2 sequence (O14920 whole entry): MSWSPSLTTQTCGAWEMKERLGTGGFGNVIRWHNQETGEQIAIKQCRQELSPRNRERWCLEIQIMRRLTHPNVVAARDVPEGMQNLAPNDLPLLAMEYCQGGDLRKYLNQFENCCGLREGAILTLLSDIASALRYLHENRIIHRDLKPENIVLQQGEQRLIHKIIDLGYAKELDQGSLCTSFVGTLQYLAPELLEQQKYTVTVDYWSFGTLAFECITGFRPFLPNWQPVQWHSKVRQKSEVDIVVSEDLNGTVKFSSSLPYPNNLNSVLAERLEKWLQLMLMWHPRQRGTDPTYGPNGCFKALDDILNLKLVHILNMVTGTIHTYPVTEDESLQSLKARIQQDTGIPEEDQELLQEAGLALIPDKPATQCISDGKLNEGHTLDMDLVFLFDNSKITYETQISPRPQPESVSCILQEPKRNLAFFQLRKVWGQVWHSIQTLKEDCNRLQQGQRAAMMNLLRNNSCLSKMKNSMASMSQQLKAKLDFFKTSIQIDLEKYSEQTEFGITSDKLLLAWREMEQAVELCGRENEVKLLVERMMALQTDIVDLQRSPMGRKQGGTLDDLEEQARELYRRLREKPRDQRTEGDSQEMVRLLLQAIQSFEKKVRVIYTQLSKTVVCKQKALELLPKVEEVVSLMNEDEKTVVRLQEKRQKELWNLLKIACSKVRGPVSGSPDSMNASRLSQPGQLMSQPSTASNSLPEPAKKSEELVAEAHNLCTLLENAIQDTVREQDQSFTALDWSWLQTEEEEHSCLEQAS

PBMC = experiment: Inhibition of LPS-induced TNFalpha production in human PBMC preincubated for 30 mins before LPS challenge measured afterr 6 hrs by ELISA; format: functional, cell-based
Method in brief: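 PBMCs from healthy donor blood, isolated over ficoll in RPMI containing EDTA and polymyxin, then resuspended in RPMI/10% FBS at 1 × 10^6 cells/mL. Compound preincubated 30 min, then LPS added (25 ng/mL final). Incubated 6 h at 37 °C, 5% CO2; supernatant TNF-α measured by ELISA.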

Liver microsomes [3] = experiment: Metabolic stability in rat liver microsomes assessed as clearance at 3 uM after 1 hr; format: ADME, Microsome
Method in brief: (§2)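 Liver microsomes (mouse, human or rat) at 1 mg/mL protein with 3 µM compound in 65 mM phosphate buffer pH 7.4 and 1 mM NADPH, 37 °C, 1 h. Samples taken at 0 and 15 min and quenched with acetonitrile. Metabolic rate calculated from parent disappearance between 0 and 15 min.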

Liver microsomes [4] = experiment: Metabolic stability in human liver microsomes assessed as clearance at 3 uM after 1 hr; format: ADME, Microsome; method in brief: as §2
[5] = Metabolic stability in mouse liver microsomes assessed as clearance at 3 uM after 1 hr; format: ADME, Microsome; method in brief: as §2
[6] = Cmax in rat at 2 mg/kg, iv; format: ADME, organism-based; design: dose 2 mg/kg, route intravenous; conditions: in vivo
Method in brief: (§3)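 Some compounds were dosed as a cassette of five compounds at 2 mg/kg each, after prescreening to exclude potent CYP inhibitors (IC50 < 10 µM).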

[7] = AUC in rat at 2 mg/kg, iv; format: ADME, organism-based; design: dose 2 mg/kg, route intravenous; conditions: plasma; method in brief: as §3
[8] = Half life in rat at 2 mg/kg, iv; format: ADME, organism-based; design: dose 2 mg/kg, route intravenous; conditions: in vivo; method in brief: as §3
[9] = Clearance in rat at 2 mg/kg, iv; format: ADME, organism-based; design: dose 2 mg/kg, route intravenous; conditions: in vivo; method in brief: as §3
[10] = Volume of distribution at steady state in rat at 2 mg/kg, iv; format: ADME, organism-based; design: dose 2 mg/kg, route intravenous; conditions: in vivo, read-out: Vdss; method in brief: as §3
Mus musculus = experiment: Inhibition of LPS-induced TNFalpha release in serum of BALB/c mouse at 10 mg/kg, po administered 4 hrs before LPS challenge measured afterr 90 mins by ELISA relative to control; format: functional
Method in brief: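 Female BALB/c mice, 6-8 weeks old, acclimated at least 1 week. Compound given orally in 100% PEG300 (0.1 mL) about 4 h before ip LPS (E. coli O111:B4, 0.1 mL of 10 µg/mL in PBS; 50 µg/kg). Vehicle-only controls. Blood taken 90 min after LPS; serum TNF-α by ELISA; mean ± SEM, n = 8 per group.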

[11] = Selectivity ratio of IC50 for IKK1 to IC50 for IKK2
Method in brief: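 Buffer was 25 mM Tris-HCl pH 7.5 with 7.5 mM MgCl2, 1 mM DTT, 5% glycerol and 470 µg/mL BSA. IKK-2 was typically 3 µg/mL final. Reactions ran 60 min at room temperature, stopped with 33 mM EDTA. Phospho-IκBα was read by fluorescence-polarization competition of a fluorescein phosphopeptide for an anti-phospho antibody. Ratio = IKK1 IC50/IKK2 IC50.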

[12] = target: Tyrosine-protein kinase BTK (Homo sapiens, UniProt Q06187); experiment: Inhibition of Btk
Tyrosine-protein kinase BTK, sequence (Q06187 whole entry): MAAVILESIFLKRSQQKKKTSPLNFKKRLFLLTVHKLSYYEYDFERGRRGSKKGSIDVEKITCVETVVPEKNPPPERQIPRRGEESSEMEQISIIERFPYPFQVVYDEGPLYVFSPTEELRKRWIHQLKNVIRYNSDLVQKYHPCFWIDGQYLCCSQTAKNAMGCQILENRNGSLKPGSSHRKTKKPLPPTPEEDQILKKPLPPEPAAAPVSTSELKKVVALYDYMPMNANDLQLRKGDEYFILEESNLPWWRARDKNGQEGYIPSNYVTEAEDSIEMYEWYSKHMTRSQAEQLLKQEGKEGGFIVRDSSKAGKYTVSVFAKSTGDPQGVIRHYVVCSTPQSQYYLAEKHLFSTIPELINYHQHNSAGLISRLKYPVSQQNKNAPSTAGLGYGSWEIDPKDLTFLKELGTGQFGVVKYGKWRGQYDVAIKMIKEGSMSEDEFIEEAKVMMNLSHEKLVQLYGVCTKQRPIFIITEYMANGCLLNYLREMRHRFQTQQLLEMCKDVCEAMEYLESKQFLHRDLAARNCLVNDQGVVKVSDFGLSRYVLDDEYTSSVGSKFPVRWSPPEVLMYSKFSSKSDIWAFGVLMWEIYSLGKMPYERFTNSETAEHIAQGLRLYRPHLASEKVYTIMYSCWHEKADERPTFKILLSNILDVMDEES
Method in brief: (§4)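 In-house kinase selectivity panel of 30 kinases; enzyme inhibition values reported in µM.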

[13] = target: Cyclin-dependent kinase 2 (Homo sapiens, UniProt P24941); experiment: Inhibition of Cdk2; method in brief: as §4
[14] = Inhibition of IGFR; method in brief: as §4
[15] = target: T3, Tyrosine-protein kinase ITK/TSK (Homo sapiens, UniProt Q08881); experiment: Inhibition of Itk; method in brief: as §4
T3 sequence (Q08881 whole entry): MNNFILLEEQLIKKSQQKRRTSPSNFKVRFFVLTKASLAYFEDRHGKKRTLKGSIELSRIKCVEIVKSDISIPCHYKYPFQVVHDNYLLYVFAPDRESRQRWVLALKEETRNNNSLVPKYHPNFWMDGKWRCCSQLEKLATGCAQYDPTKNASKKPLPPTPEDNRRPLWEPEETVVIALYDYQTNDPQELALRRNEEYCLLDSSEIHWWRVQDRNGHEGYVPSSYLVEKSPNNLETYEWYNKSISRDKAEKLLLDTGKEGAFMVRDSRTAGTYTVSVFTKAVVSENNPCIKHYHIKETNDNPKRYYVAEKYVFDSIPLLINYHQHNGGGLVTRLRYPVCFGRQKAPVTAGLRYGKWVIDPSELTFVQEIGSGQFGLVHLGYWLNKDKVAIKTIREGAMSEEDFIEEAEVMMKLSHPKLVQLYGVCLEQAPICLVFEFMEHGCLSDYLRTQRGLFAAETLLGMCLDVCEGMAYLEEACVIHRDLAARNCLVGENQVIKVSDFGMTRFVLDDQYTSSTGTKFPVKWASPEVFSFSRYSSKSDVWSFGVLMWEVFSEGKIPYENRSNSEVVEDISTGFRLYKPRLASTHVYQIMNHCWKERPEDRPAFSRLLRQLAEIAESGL

[16] = target: T4, Inhibitor of nuclear factor kappa-B kinase subunit epsilon (Homo sapiens, UniProt Q14164); experiment: Inhibition of IKKepsilon; method in brief: as §4
T4 sequence (Q14164 whole entry): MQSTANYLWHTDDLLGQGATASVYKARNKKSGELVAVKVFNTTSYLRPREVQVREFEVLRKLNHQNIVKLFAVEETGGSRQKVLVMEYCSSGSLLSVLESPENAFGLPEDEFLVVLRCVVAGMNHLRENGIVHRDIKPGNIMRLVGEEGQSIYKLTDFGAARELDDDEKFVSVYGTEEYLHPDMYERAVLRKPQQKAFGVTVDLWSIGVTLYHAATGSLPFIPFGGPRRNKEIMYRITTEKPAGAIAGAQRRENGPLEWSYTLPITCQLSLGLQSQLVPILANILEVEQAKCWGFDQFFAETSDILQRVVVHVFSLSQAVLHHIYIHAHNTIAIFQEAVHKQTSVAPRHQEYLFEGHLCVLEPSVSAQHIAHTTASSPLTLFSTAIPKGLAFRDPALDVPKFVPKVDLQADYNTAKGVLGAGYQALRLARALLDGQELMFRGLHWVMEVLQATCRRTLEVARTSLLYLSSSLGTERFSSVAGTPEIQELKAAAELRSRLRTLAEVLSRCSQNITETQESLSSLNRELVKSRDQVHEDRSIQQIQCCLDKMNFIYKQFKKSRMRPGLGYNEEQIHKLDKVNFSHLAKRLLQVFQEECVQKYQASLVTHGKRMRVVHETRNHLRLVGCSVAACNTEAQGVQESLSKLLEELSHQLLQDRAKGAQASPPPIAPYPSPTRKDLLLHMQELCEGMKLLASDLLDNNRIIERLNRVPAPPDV

[17] = target: Serine/threonine-protein kinase PLK1 (Homo sapiens, UniProt P53350); experiment: Inhibition of Plk1; method in brief: as §4
Serine/threonine-protein kinase PLK1, sequence (P53350 whole entry): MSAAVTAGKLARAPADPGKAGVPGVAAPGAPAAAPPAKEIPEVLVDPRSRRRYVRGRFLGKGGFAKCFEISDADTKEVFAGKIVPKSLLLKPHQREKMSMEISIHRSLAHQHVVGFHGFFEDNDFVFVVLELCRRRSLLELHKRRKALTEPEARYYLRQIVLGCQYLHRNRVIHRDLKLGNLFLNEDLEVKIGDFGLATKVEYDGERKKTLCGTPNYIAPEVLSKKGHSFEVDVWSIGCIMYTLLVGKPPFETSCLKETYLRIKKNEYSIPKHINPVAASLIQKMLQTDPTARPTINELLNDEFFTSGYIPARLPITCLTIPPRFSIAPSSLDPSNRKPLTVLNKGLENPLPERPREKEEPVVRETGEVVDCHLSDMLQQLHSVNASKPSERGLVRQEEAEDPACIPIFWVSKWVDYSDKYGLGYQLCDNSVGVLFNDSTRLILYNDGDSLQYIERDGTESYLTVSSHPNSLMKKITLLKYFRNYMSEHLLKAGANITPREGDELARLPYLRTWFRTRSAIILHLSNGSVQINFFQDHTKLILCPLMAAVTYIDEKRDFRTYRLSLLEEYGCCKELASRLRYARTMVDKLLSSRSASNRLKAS

[18] = target: Proto-oncogene tyrosine-protein kinase Src (Homo sapiens, UniProt P12931); experiment: Inhibition of Src; method in brief: as §4
Proto-oncogene tyrosine-protein kinase Src, sequence (P12931 2-536 limits assumed): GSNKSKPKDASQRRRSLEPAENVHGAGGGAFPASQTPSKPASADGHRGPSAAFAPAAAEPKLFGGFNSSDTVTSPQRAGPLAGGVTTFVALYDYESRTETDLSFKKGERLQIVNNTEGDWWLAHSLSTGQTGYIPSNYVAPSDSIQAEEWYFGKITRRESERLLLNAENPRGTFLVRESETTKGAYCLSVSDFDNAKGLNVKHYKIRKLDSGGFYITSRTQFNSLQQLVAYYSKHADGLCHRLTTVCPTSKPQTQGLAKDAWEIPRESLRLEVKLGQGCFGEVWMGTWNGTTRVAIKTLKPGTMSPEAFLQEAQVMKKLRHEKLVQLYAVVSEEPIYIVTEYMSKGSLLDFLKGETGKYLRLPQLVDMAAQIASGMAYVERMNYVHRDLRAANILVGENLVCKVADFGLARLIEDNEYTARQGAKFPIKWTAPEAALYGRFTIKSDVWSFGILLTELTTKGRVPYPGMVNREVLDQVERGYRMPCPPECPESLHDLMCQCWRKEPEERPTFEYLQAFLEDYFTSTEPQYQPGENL

SMILES	IC50 [1] [µM]	IC50 [2] [µM]	IC50 (PBMC) [µM]	CL (Liver microsomes [3]) [nmol/mg/min]	CL (Liver microsomes [4]) [nmol/mg/min]	CL [5] [nmol/mg/min]	Cmax [6] [µM]	AUC [7] [µM·h]	half-life [8] [min]	clearance [9] [L/h/kg]	Vd [10] [L/kg]	inhibition in vivo at 10 mg/kg (Mus musculus) [%]	Ratio IC50 [11]	IC50 [12] [µM]	IC50 [13] [µM]	IC50 [14] [µM]	IC50 [15] [µM]	IC50 [16] [µM]	IC50 [17] [µM]	IC50 [18] [µM]
CNc1nc2sc(-c3cccc(CNC(=O)c4csnn4)c3)nc2c2c1ncn2C	10	0.016	0.082	0.14	0.16	0.23	3.9	5	36	0.18	0.2	50	–	–	–	–	–	–	–	–
CNc1nc2sc(-c3ccccc3)nc2c2c1ncn2C	3.5	0.006	–	0.12	0.09	0.25	3	2.8	72	2.52	2.8	–	580	–	–	–	–	–	–	–
CNc1nc2oc(-c3ccccc3)nc2c2c1ncn2C	0.27	0.011	–	0.14	0.09	0.23	–	–	–	–	–	–	–	23	16	< 50	17	17	< 50	< 50
CNc1nc2sc(-c3cccc(CNC(C)=O)c3)nc2c2c1ncn2C	1.9	0.022	0.35	–	–	–	–	–	–	–	–	–	–	17	31	< 50	9.1	12	< 50	< 50
CNc1nc2c(nc(-c3ccccc3)n2C)c2c1ncn2C	4.3	0.52	0.44	0.08	0.13	0.12	–	–	–	–	–	–	–	14	23	< 50	19	14	12	< 50
